{"data": "Measured values from different studies", "target": "Mitogen-activated protein kinase kinase kinase kinase 3 (MAP4K3, Homo sapiens, UniProt Q8IVH8)", "One construct used (Q8IVH8 1-894)": "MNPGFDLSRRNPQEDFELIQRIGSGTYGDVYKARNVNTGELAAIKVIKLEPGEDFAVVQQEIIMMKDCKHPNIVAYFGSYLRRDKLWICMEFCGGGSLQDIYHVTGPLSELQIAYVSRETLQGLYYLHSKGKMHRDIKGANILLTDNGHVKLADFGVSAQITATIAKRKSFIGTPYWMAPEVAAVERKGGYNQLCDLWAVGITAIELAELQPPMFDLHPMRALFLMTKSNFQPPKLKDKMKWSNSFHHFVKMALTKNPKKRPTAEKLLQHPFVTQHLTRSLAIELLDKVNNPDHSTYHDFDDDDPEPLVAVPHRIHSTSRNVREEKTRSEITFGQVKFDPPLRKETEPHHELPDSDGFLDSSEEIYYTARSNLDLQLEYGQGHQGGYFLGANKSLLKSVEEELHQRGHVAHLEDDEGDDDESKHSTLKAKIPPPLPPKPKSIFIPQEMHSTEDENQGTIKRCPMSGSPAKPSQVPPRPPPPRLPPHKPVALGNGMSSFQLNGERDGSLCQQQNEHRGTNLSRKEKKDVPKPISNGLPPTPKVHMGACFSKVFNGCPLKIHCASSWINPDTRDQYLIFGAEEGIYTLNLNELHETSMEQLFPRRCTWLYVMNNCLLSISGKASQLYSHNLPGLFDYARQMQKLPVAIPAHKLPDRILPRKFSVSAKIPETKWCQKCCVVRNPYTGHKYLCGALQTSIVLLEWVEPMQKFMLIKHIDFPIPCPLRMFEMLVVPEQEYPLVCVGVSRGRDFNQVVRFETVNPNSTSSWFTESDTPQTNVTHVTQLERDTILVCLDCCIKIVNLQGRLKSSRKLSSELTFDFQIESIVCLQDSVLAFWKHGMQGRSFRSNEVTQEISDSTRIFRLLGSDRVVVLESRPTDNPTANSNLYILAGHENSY", "note": "Protocols differ between the studies behind these lines."}
{"Compound": "CCN1CCN(Cc2ccc(C(=O)Nc3ccc(C)c(Oc4ccc5c(c4)CC(=O)N5)c3)cc2C(F)(F)F)CC1", "assay": "binding, competition with immobilised ligand", "conditions": "1 µM", "remaining binding [%]": 76}
{"Compound": "N[C@H]1CCN(c2nccc(-c3cnn4ncccc34)n2)C1", "assay": "binding", "conditions": "1 µM", "remaining binding [%]": 100}
{"Compound": "Nc1c(C(=O)NCc2ccc(C(=O)NCCCC3CCCCC3)cc2)cnn1-c1ccccc1", "assay": "cell-free assay, competition with immobilised ligand", "conditions": "0.1 µM", "remaining binding [%]": 100}
{"Compound": "COc1cnc(Nc2cccc(S(N)(=O)=O)c2)nc1N1CCN(c2ccccc2)CC1", "assay": "binding, competition with immobilised ligand", "conditions": "1 µM", "remaining binding [%]": 98}
{"Compound": "O=C(NCC1CCOCC1)c1n[nH]cc1NC(=O)c1c(F)cccc1F", "assay": "binding, competition with immobilised ligand", "conditions": "1 µM", "remaining binding [%]": 82}
{"Compound": "COc1ccnn2ncc(-c3ccnc(N(C)C)n3)c12", "assay": "binding", "conditions": "1 µM", "remaining binding [%]": 100}
{"Compound": "O=C(c1ccc(Nc2nccc(-c3cc4ccccc4s3)n2)cc1)N1CCC(N2CCCC2)CC1", "assay": "binding, competition with immobilised ligand", "conditions": "1 µM", "remaining binding [%]": 93}
{"Compound": "CN(C)c1nccc(-c2cnn3ncccc23)n1", "assay": "binding", "conditions": "1 µM", "remaining binding [%]": 100}
{"Compound": "Nc1cnc(N2CCc3cc(S(=O)(=O)Nc4c(F)cc(Cl)cc4F)cc(N4CCCC4=O)c32)nc1", "assay": "cell-free assay, competition with immobilised ligand", "conditions": "1 µM", "remaining binding [%]": 93}
{"Compound": "c1cnn2ncc(-c3ccnc(N4CCC45COC5)n3)c2c1", "assay": "binding", "conditions": "1 µM", "remaining binding [%]": 88}
{"Compound": "CCS(=O)(=O)c1cc2cc(C[C@@](O)(CC(C)(C)c3ccc(F)cc3C(N)=O)C(F)(F)F)[nH]c2cn1", "assay": "cell-free assay, competition with immobilised ligand", "conditions": "1 µM", "remaining binding [%]": 82}
{"Compound": "Cc1cnn2ncc(-c3ccnc(N(C)C)n3)c2c1", "assay": "binding", "conditions": "1 µM", "remaining binding [%]": 100}
{"Compound": "FC(F)(F)Oc1cccc(-c2cnc3ccc(-c4ccncc4)nn23)c1", "assay": "cell-free assay, competition with immobilised ligand", "conditions": "5 µM", "remaining binding [%]": 86}
{"Compound": "CNC(=O)[C@@H]1CC[C@@H](n2c(-c3ccc4cnccc4c3)nc3ccc(C(=O)NCc4cccc(C(N)=O)c4)cc32)C1", "assay": "binding, competition with immobilised ligand", "conditions": "1 µM", "remaining binding [%]": 100}
{"Compound": "O=C(N1CCS(=O)(=O)CC1)N1C[C@H](c2ccc(OC(F)(F)F)cc2)C[C@H](c2nc(C3CC3)no2)C1", "assay": "cell-free assay, competition with immobilised ligand", "conditions": "1 µM", "remaining binding [%]": 100}
{"Compound": "O=C(c1ccc(Nc2ncc(Cl)c(-c3cc4ccccc4s3)n2)cc1)N1CCC(N2CCCC2)CC1", "assay": "binding, competition with immobilised ligand", "conditions": "1 µM", "remaining binding [%]": 40}
{"Compound": "Cc1c(C(=O)O)cc(-c2ccc(C3CCNCC3)cc2)c2ccc(-c3ccc(C(F)(F)F)cc3)cc12", "assay": "binding, competition with immobilised ligand", "conditions": "1 µM", "remaining binding [%]": 100}
{"Compound": "Cc1cnc(Nc2ccc(C(=O)N3CCC(N4CCCC4)CC3)cc2)nc1-c1cc2ccccc2s1", "assay": "binding, competition with immobilised ligand", "conditions": "1 µM", "remaining binding [%]": 50}
{"Compound": "C[C@H]1CCN(c2nccc(-c3cnn4ncccc34)n2)C1", "assay": "binding", "conditions": "1 µM", "remaining binding [%]": 100}
{"Compound": "O=C(Nc1cccnn1)N1CC(C/C=C/c2cncc(Oc3ccc(C(F)(F)F)cn3)n2)C1", "assay": "cell-free assay, competition with immobilised ligand", "conditions": "1 µM", "remaining binding [%]": 100}
